# Insulin prom act – TRM-6 insulin promoter activation. TRM-6 cells (human fetal islet line), insulin promoter eGFP reporter, imaging; plate-scaled: unstimulated 0, stimulated control 100. activation, % at 2 µM. actives 0.81% (n = 130,000). AID 1296;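 active = activation at 2 µM above a set limit, confirmed on inspection of the cell images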;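 note: share of cells whose green reporter signal exceeds an intensity cutoff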
#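 Assay system: TRM-6 human fetal islet cells, insulin promoter–eGFP reporter; Also added: 0.75 µM tamoxifen as reporter inducer; Schedule: 15 h tamoxifen pre-treatment, 48 h compound treatment at 37 °C; Signal: fixed-cell fluorescence microscopy, eGFP plus Hoechst; Read-out: percent activation from GFP-positive cell fraction; Control set: stimulated and unstimulated wells.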
# An asterisk follows results filed as active; [ ] = dose if it differs, or a comment. Shown is part of a subset that was picked to be rich in hits.
SMILES,Insulin prom act
O=C1c2ccccc2C(=O)N1CC(O)CN1CCOCC1 (stereo not drawn),533*
CCOC(=O)C1=C(N)Oc2ccc3ccccc3c2C1c1cccnc1 (stereo not drawn),564*
Cc1cc(C)nc(SCC(=O)Oc2ccc3oc(=O)cc(C)c3c2)n1,-10
CCOC(=O)c1nnsc1Nc1ccc(C)c(C)c1,-7
CCCCP(=O)(CCCC)Cc1ccccc1O,610*
COc1cccc(C2c3[nH]c4ccccc4c3CCN2C(=O)Cn2cncn2)c1OC (stereo not drawn),-2
Cc1sc(NC(=O)CN2CCOCC2)c(C(=O)c2ccccc2)c1C,75*
O=C(c1ccccc1)c1ccc(OCC(O)CN2CCOCC2)cc1 (stereo not drawn),233
Cc1ccccc1C(=O)Nc1ccnc(-c2ccncc2)n1,0
CCn1c(=O)cc(OCC(=O)NCCc2cccc(C)c2)c2ccccc21,129*
CO/N=C(/CS(=O)(=O)c1ccc(C)cc1)c1ccc(OC)cc1,3
Cc1onc(-c2ccccc2Cl)c1C(=O)Nc1ccc(N2CCOCC2)cc1,7
CSc1ccccc1NC(=O)CN(c1cccc(C)c1)S(C)(=O)=O,3
COc1ccc(C2C(C#N)=C(C)NC3=C2S(=O)(=O)c2ccccc23)cc1 (stereo not drawn),147
Cc1ccc(CC2CC(=O)N(c3nc4ccccc4n3C)C2=O)cc1 (stereo not drawn),-4
O=C(CSc1nnc(-c2ccco2)o1)NC1CCCCC1,0
COC(=O)c1sccc1-c1ccc(C(=O)Nc2cccc(Cl)c2)o1,80*
COC(=O)C1CN(S(=O)(=O)c2ccccc2)CCN1S(=O)(=O)c1ccccc1 (stereo not drawn),8
COC(=O)c1ccc(C)c(NC(=O)CCc2cc(OC)c(OC)c(OC)c2)c1,123
CCN1C(=O)C(O)(C2COC(C)(C)CC2=O)c2cc(Br)ccc21 (stereo not drawn),-38
CCn1c(SCC(=O)NCc2cccs2)nc2c1c(=O)n(C)c(=O)n2C,-9
Nc1c(C(=O)Nc2nccs2)sc2nc(-c3cccs3)cc(C(F)(F)F)c12,182*[may fluoresce]
CCC(CC)NC(=O)COC(=O)c1cccc(C)c1O,-1
COC(=O)c1ccc(OCC(=O)c2cccc(OC)c2)cc1,-3
OCCc1ccc(-c2ccc(Cl)cc2)o1,450*
SMILES,Insulin prom act
COc1ccc(N2CCN(CCNC(=O)C3CCN(S(=O)(=O)c4cccs4)CC3)CC2)cc1,0
CC[n+]1c(/C=C/N(C)c2ccccc2)oc2ccccc21,156
CSc1ccccc1-c1nnc(-c2ccccc2)o1,9
CCn1c(SCC(=O)Nc2cccc(NC(=O)c3cccs3)c2)nnc1-c1ccncc1,0
C=C(Cl)COc1ccc2c(CCC)cc(=O)oc2c1,293
COc1cnn(-c2ccc(C)cc2)c(=O)c1Cl,146
CCCSc1nc(C)cc(C)c1C(N)=O,8
COc1ccc(C(=O)Nc2nc(C)cs2)cc1S(=O)(=O)N1CCCC1,221*
Cc1ccc(OCC(=O)Nc2ccc(N3CCCC3)cc2)cc1C,163*
Cc1ccc(/C=C/C(=O)Nc2ccc(S(=O)(=O)Nc3ncccn3)cc2)cc1,-7
CCC(CC)NC(=O)COc1ccc(OC)cc1C=O,-7
Cc1cc(NC(=O)c2cnn3c(C(F)F)cc(C4CC4)nc23)no1,107
CCSc1nn2c(=O)c3ccccc3nc2s1,103
O=[N+]([O-])c1ccc(COc2ccc(CNc3ccccc3)cc2)cc1,0
CCOc1cccc(C(=O)N2CCCCC2c2cccnc2)c1 (stereo not drawn),164*
Cc1ccc(C(=O)CCC(=O)Nc2cccc(C(F)(F)F)c2)cc1,-7
COc1nnc(-c2ccc(N3CCCCC3)c(N)c2)c2ccccc12,-3
CSc1nc(Oc2ccc(C)cc2)cc(C(F)(F)F)n1,-7
Cc1c(C(=O)C(=O)NCCc2ccc(S(N)(=O)=O)cc2)c2ccccc2n1C,-6
O=C1CC(N2CCN(c3nc4ccccc4s3)CC2)C(=O)N1c1cccc(F)c1 (stereo not drawn),1
COc1ccccc1N1CCN(CC(=O)Nc2ccc(-n3cnnn3)cc2)CC1,0
O/N=C/C1=C(Cl)c2ccccc2CC1,-7
Cc1ccc(SCC(=O)Nc2ccc(S(N)(=O)=O)cc2)cc1,-9
CCOCCCNC(=O)CSc1nc2nc(C)c(Cc3ccccc3)c(C)n2n1,133
Cc1nn(-c2ccc(C(=O)O)cc2)c(C)c1Oc1ccccc1O,8
O=C(Oc1c(CN2CCOCC2)cc(Cl)c2cccnc12)c1ccccc1,9
